High-throughput results as filed in PubChem.
INS-1E ATP HTS: INS-1E beta cell protection from cytokine death; AID 488910; 0.1% of 20,000 active; protection from cytokine-induced ATP loss, % at 10 µM; INS-1E cytokine-induced death, ATP luminescence, 48 h; normalised: neutral wells 0, positive control 100;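 active = mean replicate protection from cytokine-induced ATP loss at least 50% and at least 75% of replicates each reaching 50%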
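Assay system: INS-1E rat insulinoma cells. Amount: 8000 cells per well. Medium: phenol-red-free RPMI with 5% fetal bovine serum. Reagent: IL-1β, TNF-α and IFN-γ cytokine mix. Doses: one compound concentration, pin transfer. Schedule: 48 h co-treatment, 10 min post-lysis read. Detection: CellTiter-Glo luminescence measuring cellular ATP.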
T cruzi HTS: inhibitors of intracellular Trypanosoma cruzi. intracellular Trypanosoma cruzi in host cells, plate reader. AID 651903. activity score (inhibition), % at 5.01 µM. 4.9% of 22,000 active; in the data active = activity score above about 55%;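 note: parasites and compound incubated about four days before reading; 0% = median of neutral control wells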
A1 apoptosis 2: A1 inhibition read as caspase activation; MEF A1-2A-BIM cells, caspase-Glo luminescence, 3 h; percent of clofoctol response, DMSO zero; caspase activation, % (test concentration not listed); 24,000 tested, under 10 active; AID 2465; in the data active = caspase activation above about 5.9%
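Test system – A1-2A-BIM-expressing MEF cells · Input – 2500 cells/well · Medium – RPMI-1640 growth medium with 10% FBS · Compound dosing – 50 nL pinned compound · Timing – 3 h compound exposure at 37 °C · Technique – Caspase-Glo luminescence (DEVD substrate) · Evaluation – Caspase-3/7 activity from luminescence increase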
An asterisk follows results filed as active; x = no result shown. Many of the other results were omitted from the sample, so hits are more common in it than they were.

SMILES | INS-1E ATP HTS | T cruzi HTS | A1 apoptosis 2
C[C@H]1CN([C@@H](C)CO)C(=O)Cc2cc(NC(=O)Nc3ccc4c(c3)OCO4)ccc2O[C@H]1CN(C)Cc1ccc(Cl)c(Cl)c1 | -6 | 63* | x
C[C@H](CO)N1C[C@H](C)[C@H](CN(C)S(C)(=O)=O)Oc2ncc(-c3cc4ccccc4o3)cc2C1=O | x | 14 | x
O=C(CCCCC(=O)N/N=C/c1ccc([N+](=O)[O-])s1)NO | 1 | 52 | -1
O=C(O)CCCCCCC(=O)N/N=C/c1cc(F)ccc1O | -4 | -7 | -1
O=C(CCCCCCC(=O)Nc1ccccc1O)N/N=C/c1ccccc1[N+](=O)[O-] | 2 | -1 | x
C[C@H](CO)N1C[C@H](C)[C@H](CN(C)Cc2ccc(F)cc2)Oc2ncc(-c3cccc(C(F)(F)F)c3)cc2C1=O | x | 62* | x
C[C@@H]1CN([C@H](C)CO)C(=O)Cc2cc(NS(=O)(=O)c3ccc(F)cc3)ccc2O[C@H]1CN(C)Cc1ccc(-c2ccccc2)cc1 | -13 | 62* | x
O=C1O[C@@H](c2ccccc2)[C@@H](c2ccccc2)N2[C@@H](c3ccc(OCCO)cc3)[C@]3(C(=O)Nc4ccc(C#CCCO)cc43)[C@@H](C(=O)NC[C@H](O)c3ccccc3)[C@H]12 | x | x | 0
C[C@@H]1CN([C@@H](C)CO)C(=O)c2cc(NC(=O)Nc3ccc(C(F)(F)F)cc3)ccc2O[C@@H](C)CCCCO[C@@H]1CN(C)C(=O)C1CCCCC1 | x | x | -1
COc1ccc(CN(C)C[C@H]2Oc3ccc(NC(=O)Nc4ccc(C(F)(F)F)cc4)cc3CC(=O)N([C@H](C)CO)C[C@H]2C)cc1 | -14 | 74* | 1
C[C@H](CO)N1C[C@H](C)[C@H](CN(C)Cc2ccc(-c3ccccc3)cc2)Oc2ccc(NC(=O)Cc3ccccc3)cc2CC1=O | -18 | 47 | x
C#CCN([C@H](/C=C/C1CC1)[C@@H](O)Cc1ccccc1)[C@@H](Cc1ccc(N=[N+]=[N-])cc1)C(=O)OC | x | x | 0
C=CCNC(=O)[C@@H]1[C@H]2C(=O)O[C@H](c3ccccc3)[C@H](c3ccccc3)N2[C@H](c2ccc(O)cc2)[C@@]12C(=O)Nc1ccc(C#Cc3ccc(OC)cc3)cc12 | x | x | 0
COc1cccc(S(=O)(=O)N(C)C[C@@H]2Oc3ncc(-c4cccc(F)c4)cc3C(=O)N([C@H](C)CO)C[C@@H]2C)c1 | x | 30 | x
C[C@@H]1CN([C@H](C)CO)C(=O)c2cccc(NC(=O)CCCCCC(=O)Nc3ccccc3N)c2O[C@H]1CN(C)Cc1ccccc1 | x | x | -1
C[C@H]1CN([C@@H](C)CO)C(=O)Cc2cc(NS(=O)(=O)c3ccc(Cl)cc3)ccc2O[C@H]1CN(C)Cc1ccc(Cl)c(Cl)c1 | -25 | 29 | -1
C[C@H]1CN([C@@H](C)CO)C(=O)c2cc(NS(=O)(=O)c3ccccc3)ccc2O[C@@H]1CN(C)Cc1ccc(Cl)c(Cl)c1 | -7 | 62* | x
C[C@@H]1CN([C@@H](C)CO)C(=O)c2cc(NC(=O)Nc3ccc(C(F)(F)F)cc3)ccc2O[C@H]1CN(C)Cc1ccc(C(=O)Nc2ccccc2N)cc1 | 2 | 39 | x
C[C@@H]1CCCCO[C@H](CN(C)Cc2ccc(C(F)(F)F)cc2)[C@@H](C)CN([C@H](C)CO)C(=O)c2cc(NS(=O)(=O)c3cccs3)ccc2O1 | -9 | 18 | x
C[C@H]1CN([C@@H](C)CO)C(=O)c2cccc(NC(=O)c3nc4ccccc4s3)c2O[C@@H]1CN(C)Cc1ccc2c(c1)OCO2 | -27 | 59* | x
C[C@@H]1CN([C@H](C)CO)C(=O)Cc2cc(NC(=O)Cc3cn(C)c4ccccc34)ccc2O[C@@H]1CN(C)Cc1ccc(C(=O)Nc2ccccc2N)cc1 | -8 | 72* | 1
C[C@@H]1CCCCO[C@@H](CN(C)Cc2ccc(C(F)(F)F)cc2)[C@@H](C)CN([C@H](C)CO)C(=O)c2cc(NC(=O)NC3CCCCC3)ccc2O1 | -22 | 65* | 0
COc1ccc([C@@H]2C=C(C(=O)NCc3ccccc3)O[C@H](OCc3ccc(CO)cc3)C2)cc1 | x | x | 0
COc1ccc(NC(=O)CN=[N+]=[N-])cc1OC | x | x | 1
C[C@@H]1CN([C@@H](C)CO)C(=O)c2cccc(NC(=O)c3ccc(-c4nccs4)cc3)c2O[C@@H]1CN(C)Cc1ccc(C(F)(F)F)cc1 | -65 | 70* | 1
SMILES | INS-1E ATP HTS | T cruzi HTS | A1 apoptosis 2
COc1ccc(CCNC(=O)[C@@H]2c3ccccc3C(=O)N(Cc3ccccc3OC)[C@H]2c2ccc(CO)cc2)cc1 | x | x | 0
C[C@@H]1CN([C@@H](C)CO)C(=O)Cc2cc(NC(=O)Cc3ccccc3)ccc2O[C@H]1CN(C)Cc1ccc(-c2ccccc2)cc1 | x | x | 1
O=C(CCCCCCC(=O)Nc1ccccc1O)N/N=C/c1coc2ccccc2c1=O | -1 | -19 | x
COC(=O)CCCCCCC(=O)N/N=C/c1cccc(O)c1O | -17 | 41 | 1
C[C@@H]1CN([C@@H](C)CO)C(=O)c2cc(NC(=O)Nc3ccc(C(F)(F)F)cc3)ccc2O[C@@H]1CN(C)CC1CCCCC1 | -60 | 70* | 1
O=C1O[C@H](c2ccccc2)[C@H](c2ccccc2)N2[C@H]1[C@@H](C(=O)N1CCCCCCC1)[C@]1(C(=O)Nc3ccccc31)[C@H]2c1ccc(O)cc1 | x | x | -1
C[C@H]1CN([C@@H](C)CO)C(=O)c2cccc(NC(=O)Nc3ccc4c(c3)OCO4)c2O[C@H]1CN(C)Cc1ccc2c(c1)OCO2 | -12 | -17 | x
